Test results reported in ChEMBL document CHEMBL4834395, “Azole-Based Indoleamine 2,3-Dioxygenase 1 (IDO1) Inhibitors” (J Med Chem, 2021).
Calls of active or inactive are those of the source. No cut-off for these calls is given here.

Columns and labels:
[1] = biological target: T1, Indoleamine 2,3-dioxygenase 1 (Homo sapiens, UniProt P14902); assay: Inhibition of recombinant human IDO1 expressed in Escherichia coli Rosetta (DE3) cells assessed as reduction in kynurenine production using L-tryptophan as substrate incubated for 20 mins by HPLC analysis
Target sequence in this assay (P14902 whole entry): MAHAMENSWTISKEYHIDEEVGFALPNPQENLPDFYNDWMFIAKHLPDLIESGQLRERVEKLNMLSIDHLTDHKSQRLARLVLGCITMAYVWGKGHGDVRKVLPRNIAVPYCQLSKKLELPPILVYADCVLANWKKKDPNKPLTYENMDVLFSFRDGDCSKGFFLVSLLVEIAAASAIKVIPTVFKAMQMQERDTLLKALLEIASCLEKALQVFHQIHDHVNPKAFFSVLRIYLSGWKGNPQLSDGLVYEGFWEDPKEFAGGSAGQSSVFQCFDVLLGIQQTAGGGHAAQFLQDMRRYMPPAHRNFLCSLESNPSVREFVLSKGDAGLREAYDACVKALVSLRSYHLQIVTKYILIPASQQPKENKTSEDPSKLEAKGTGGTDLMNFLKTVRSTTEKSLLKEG

[2] = system: HEK-293T; assay: Cytotoxicity against human HEK293T cells assessed as reduction in cell viability at 200 uM after 7 hrs by DAPI staining based assay
Summary of the method: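 HEK 293T cells transiently transfected with hIDO1 (plus GFP plasmid), treated at 200 μM test compound with 2% final DMSO for 7 h at 37 °C; DMSO as negative control. Cells then washed in PBS, resuspended in PBS with 1 μg/mL DAPI and analysed immediately by flow cytometry to detect apoptotic cells.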

[3] = biological target: T1, Indoleamine 2,3-dioxygenase 1; assay: Inhibition of human IDO1 expressed in HEK293T cells assessed as reduction in kynurenine production at 200 uM using L-tryptophan as substrate incubated for 7 hrs by HPLC analysis; assay type: cell-based
Summary of the method: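 HEK 293T cells transiently transfected with full-length hIDO1 in pcDNA6/myc-His (with GFP plasmid to check efficiency); 16–18 h later replated in phenol-red-free DMEM with 10% FBS, 1 mM pyruvate, and added 500 μM L-trp. Compound at 200 μM, 2% final DMSO, 7 h at 37 °C; stopped with TCA (4% final). Kynurenine read by p-DMAB absorbance at 480 nm or by HPLC.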
Target sequence in this assay (P14902 whole entry, looked up): as the sequence (P14902 whole entry) above

[4] = biological target: T1, Indoleamine 2,3-dioxygenase 1; assay: Inhibition of human IDO1 expressed in HEK293T cells assessed as reduction in kynurenine production using L-tryptophan as substrate incubated for 7 hrs by HPLC analysis; assay type: cell-based
Target sequence in this assay (P14902 whole entry): as above

[5] = biological target: T1, Indoleamine 2,3-dioxygenase 1; assay: Inhibition of recombinant human IDO1 expressed in Escherichia coli Rosetta (DE3) cells assessed as reduction in kynurenine production using L-tryptophan as substrate at pH 7.4 incubated for 20 mins by HPLC analysis
Target sequence in this assay (P14902 whole entry): as above

Compound	IC50 [1] [µM]	Activity [2]	inhibition [3]	IC50 [4] [µM]	IC50 [5] [µM]
Cn1cncc1-c1cc(Cl)ccc1O	17	Non-Toxic	–	–	–
Nc1ccccc1-c1cnc[nH]1	18	Non-Toxic	–	–	–
Clc1cccc(-c2c[nH]nn2)c1	0.35	Non-Toxic	–	–	–
Oc1ccc(Cl)cc1-n1ccnc1	2.1	Non-Toxic	inactive	–	–
Clc1cccc(-c2nnn[nH]2)c1	100	Non-Toxic	–	–	–
Oc1ccccc1-c1c[nH]nn1	2.3	Non-Toxic	–	–	–
c1ccc(-c2c[nH]cn2)cc1	–	Non-Toxic	–	–	–
Oc1ccccc1-n1ccnc1	16	Non-Toxic	–	–	–
Oc1ccc(Cl)cc1-c1cnc[nH]1	–	Non-Toxic	–	–	–
Nc1ccc(Cl)cc1-c1nnc[nH]1	0.035	Non-Toxic	–	0.034	–
Clc1cccc(-n2ccnc2)c1	41	Non-Toxic	–	–	–
Cn1cncc1-c1cc(Cl)ccc1N	1200	Non-Toxic	–	–	–
Oc1ccc(Cl)cc1-c1c[nH]nn1	–	Non-Toxic	–	–	–
Cn1cncc1-c1ccccc1O	38	Non-Toxic	–	–	–
c1ccc(-c2nc[nH]n2)cc1	–	Non-Toxic	–	–	580
Cn1cncc1-c1cccc(Cl)c1	12.9	Non-Toxic	–	–	–
Nc1ccc(Cl)cc1-c1cnc[nH]1	12.1	Non-Toxic	–	–	–
Cn1cncc1-c1ccccc1	–	Non-Toxic	–	–	–
Nc1ccc(Br)cc1-c1nc[nH]n1	0.02	–	–	–	–

Compound	IC50 [1] [µM]	Activity [2]	inhibition [3]	IC50 [4] [µM]	IC50 [5] [µM]
Nc1ccc(Cl)cc1-n1ccnc1	88	Non-Toxic	–	–	–
Oc1ccccc1-c1nnc[nH]1	31	Non-Toxic	–	–	–
Oc1ccc(Cl)cc1-c1nnn[nH]1	16	Non-Toxic	–	–	–
Clc1cccc(-c2cnc[nH]2)c1	2.6	Non-Toxic	–	–	–
Clc1cccc(-c2nnc[nH]2)c1	31	Non-Toxic	–	–	–
Oc1ccccc1-c1nnn[nH]1	700	Non-Toxic	–	–	–
Nc1ccccc1-c1nnc[nH]1	2	Non-Toxic	–	–	–
Nc1ccc(Cl)cc1-c1cnn[nH]1	1.5	30%	–	–	–
Cn1cncc1-c1ccccc1N	1700	Non-Toxic	–	–	–
c1ccc(-c2cnn[nH]2)cc1	–	Non-Toxic	–	–	–
Oc1ccccc1-c1c[nH]cn1	–	Non-Toxic	–	–	–
c1ccc(-c2nnn[nH]2)cc1	–	Non-Toxic	–	–	–
Nc1ccc(Cl)cc1-c1nnn[nH]1	0.22	Non-Toxic	–	–	–
Oc1ccc(Cl)cc1-c1nnc[nH]1	0.6	Non-Toxic	–	–	–
Nc1ccccc1-c1c[nH]nn1	33	30%	–	–	–
Nc1ccccc1-c1nnn[nH]1	5.8	Non-Toxic	–	–	–
Nc1ccccc1-n1ccnc1	1300	Non-Toxic	–	–	–
c1ccc(-n2ccnc2)cc1	–	Non-Toxic	–	–	–
